DAGLB inh – DAGLB lipase inhibitors, primary screen, biochemical, fluorescence, HTS. HEK293T DAGLB membrane lysate, EnzChek fluorogenic substrate. actives 0.059% (n = 340,000). AID 504411, 2011. inhibition, % at 5.17 µM. Diacylglycerol lipase-beta (Homo sapiens), Q8NCG7; in the data active = inhibition above about 34%
HCV NS3 hel inh – inhibitors of HCV NS3 helicase, primary screen, biochemical, Cy5 molecular beacon fluorescence. NS3 helicase DNA unwinding. actives 0.56% (n = 290,000). Hepatitis C virus NS3 helicase. inhibition, % at 10.9 µM;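 active = inhibition above the mean of all tested compounds plus 3 SD, set per campaign, cut at about 35% in these data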
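Compound dosing – single dose, 10.9 µM nominal final, DMSO 0.8% final · System – NS3 helicase fragment of HCV · Buffer or medium – MOPS pH 6.5, MgCl2, DTT, Tween20, BSA · Signal – Cy5 beacon fluorescence read at start and 1 h · Also added – annealed dual-labelled DNA beacon duplex, ATP-started · Schedule – 1 h at 25 °C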
DNA FID counter-1 – compounds displacing fluorescent DNA intercalator, primary screen, artefact control for HCV NS3 helicase inhibitor project, biochemical, FID fluorescence; DNA fluorescent intercalator displacement; inhibition, % at 7.9 µM; actives 0.17% (n = 290,000); AID 1845, 2009;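 also: higher means more ethidium bromide displaced from hairpin DNA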
core dimer inh – inhibitors of HCV core protein dimerization, primary screen, biochemical, TR-FRET, high-throughput. actives 0.33% (n = 300,000). AID 1899, 2009. TR-FRET GST/Flag-core106 dimerization, 1536-well. inhibition, % at 5 µM;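 active = inhibition above the mean of all tested compounds plus 3 SD, set per screening campaign, cut at about 45% in these data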
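Assay system: GST-tagged and Flag-tagged HCV core protein residues 1-106 / Times: compound-protein-antibody incubation 4 h at 22.5 °C / Signal: time-resolved FRET, ex 340 nm, em 617 and 671 nm / Evaluation: % inhibition based on acceptor/donor emission ratio / Benchmarks: wells lacking GST-core106 and wells with excess unlabelled core106 / Repeats: singlicate, one well per compound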
GPR7 antagonist – GPR7 receptor antagonists, primary screen, cell-based, fluorescence, single concentration. Neuropeptides B/W receptor type 1 (Homo sapiens), P48145. GPR7-expressing cells, fluorescence antagonist assay. inhibition, % at 4.4 µM. actives 1.1% (n = 290,000). AID 1861, 2009; in the data active = inhibition above about 16%, passing the limit was not always enough;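 also: cells stimulated with the agonist NPW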
Target sequence (P48145 whole entry, looked up): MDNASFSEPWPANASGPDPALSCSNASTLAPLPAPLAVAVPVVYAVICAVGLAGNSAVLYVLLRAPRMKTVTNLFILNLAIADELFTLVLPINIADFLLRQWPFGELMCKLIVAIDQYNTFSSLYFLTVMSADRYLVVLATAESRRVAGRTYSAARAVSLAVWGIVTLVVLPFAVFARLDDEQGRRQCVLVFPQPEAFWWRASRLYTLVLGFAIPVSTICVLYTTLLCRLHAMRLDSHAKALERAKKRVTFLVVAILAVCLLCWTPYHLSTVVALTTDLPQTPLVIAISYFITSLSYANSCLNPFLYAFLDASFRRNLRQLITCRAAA
GRK2 aptamer HTS – compounds blocking aptamer binding on GRK2 – biochemical, human GRK2, bead flow cytometry, HTS, primary screen. actives 0.59% (n = 330,000). inhibition of aptamer binding, % at 10 µM. FAM-aptamer displacement from GRK2. AID 488847, 2010. Beta-adrenergic receptor kinase 1 (Homo sapiens), P25098;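 active = inhibition of aptamer binding above 40%, roughly 3 SD of noise, on plates passing a quality check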;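 also: median bead fluorescence of bound FAM aptamer so fluorescent compounds give negative values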
NS3 hel confirm – HCV NS3 helicase inhibitors, retest, confirmation, biochemical, Cy5 molecular beacon fluorescence, triplicate | actives 31% (n = 1,600) | AID 1943, 2009 | inhibition, % at 10.9 µM | shares compounds with HCV NS3 hel inh | NS3 helicase DNA unwinding;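 active = inhibition above the mean of all tested compounds plus 3 SD, cutoff set per campaign, cut at about 36% in these data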
DNA FID counter-2 – compounds displacing fluorescent DNA intercalator, artefact control for HCV NS3 helicase inhibitor project, biochemical, FID fluorescence, triplicate. shares compounds with HCV NS3 hel inh. actives 4% (n = 1,600). DNA fluorescent intercalator displacement. inhibition, % at 7.9 µM;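 also: higher means more displacement of ethidium bromide from the DNA hairpin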
FID counter DR – compounds displacing fluorescent intercalator from DNA, dose response, counter-screen for HCV NS3 helicase inhibitor project, biochemical, fluorescence | shares compounds with HCV NS3 hel inh | fluorescent intercalator displacement from DNA | IC50, µM | 120 tested, under 10 active | AID 2172, 2009; call rule not given here
Large screens that a line does not name were inactive (follow-up assays come after a bar, where shown). Hits are enriched below; roughly 2.2% of the tested compounds scored in any of these assays. Rule as the data show it, unless noted: active = inhibition above about 37%; inactive = the rest.

Cc1cc(O)c(C(=O)/C=C/c2ccccc2Br)c(=O)o1	HCV NS3 hel inh 48 | NS3 hel confirm inactive | DNA FID counter-2 inactive
CC12CCCCC1NS(=O)(=O)OC2 (stereo unspecified)	HCV NS3 hel inh 41 | NS3 hel confirm inactive | DNA FID counter-2 inactive
CCN1CCN(c2nc(S(=O)(=O)c3ccc(C)cc3)c(Cl)s2)CC1	none
CCc1ccc(/C=C2\Oc3c(ccc(O)c3CN3CCN(CCO)CC3)C2=O)cc1	HCV NS3 hel inh 50.5 | NS3 hel confirm inactive | DNA FID counter-2 inactive
CCOC(=O)CC(=O)CSc1nc(N)c(C#N)c(-c2ccc(F)cc2)c1C#N	HCV NS3 hel inh 56.8 | NS3 hel confirm inactive | DNA FID counter-2 inactive
O=C(c1ccccc1)N1CCN(C(=O)c2nn3c(C(F)(F)F)cc(-c4ccco4)nc3c2Br)CC1	HCV NS3 hel inh 47.3, core dimer inh 68.4 | NS3 hel confirm inactive | DNA FID counter-2 inactive
O=C(CC(SCc1ccco1)c1ccc(O)cc1)c1cccs1 (stereo unspecified)	HCV NS3 hel inh 69 | NS3 hel confirm inactive | DNA FID counter-2 inactive
Cc1ccc(-n2sc3ccccc3c2=O)cc1S(=O)(=O)N1CCCCC1	HCV NS3 hel inh 46.8 | NS3 hel confirm inactive | DNA FID counter-2 inactive
COc1ccc(/C=C2/S/C(=N/S(=O)(=O)Cc3ccccc3)NC2=O)cc1OC	HCV NS3 hel inh 41.8 | NS3 hel confirm 57.1 | DNA FID counter-2 inactive
N#C/C(=C/c1ccc(F)cc1)S(=O)(=O)c1ccccc1	none
Cc1ccc(C(=O)NCc2nc3ccccc3[nH]2)o1	none
COc1ccc(/C=C2/C(=O)N(c3ccccc3)N=C2C)cc1	none (no result: DAGLB inh, HCV NS3 hel inh, DNA FID counter-1, GPR7 antagonist)
CCCc1cc(=O)oc2cc(OCC(=O)NC(Cc3c[nH]c4ccc(O)cc34)C(=O)O)c(Cl)cc12 (stereo unspecified)	HCV NS3 hel inh 52.7 | NS3 hel confirm inactive | DNA FID counter-2 inactive
Cc1ccsc1/C=N/NC(=O)c1ccncc1	none
Cc1nc(SCC(=O)Nn2c(-c3ccccc3)nc3ccccc3c2=O)n[nH]1	HCV NS3 hel inh 47 | NS3 hel confirm inactive | DNA FID counter-2 inactive
CSCCC(NC(=O)c1ccccc1Cl)C(=O)NCC(c1ccc(F)cc1)N1CCOCC1 (stereo unspecified)	none (no result: HCV NS3 hel inh, DNA FID counter-1, core dimer inh, GPR7 antagonist, GRK2 aptamer HTS)
O=C(CN1CCC(C(=O)O)CC1)Nc1ccccc1Oc1ccccc1	HCV NS3 hel inh 37 (no result: DAGLB inh) | NS3 hel confirm inactive | DNA FID counter-2 inactive
CCOC(=O)C1(Cc2ccccc2C)CCCN(C(=O)c2ccc(C(C)=O)s2)C1 (stereo unspecified)	none (no result: HCV NS3 hel inh, DNA FID counter-1, core dimer inh, GPR7 antagonist, GRK2 aptamer HTS)
Oc1c(Cl)cc(Cl)cc1/C=N/NC(=S)NC1CC2C=CC1C2 (stereo unspecified)	HCV NS3 hel inh 48 | NS3 hel confirm 52 | DNA FID counter-2 inactive | FID counter DR inactive
CC(=O)n1cc([C@@H]2C=C(C(=O)NCc3ccccc3)O[C@H](OCc3ccc(CO)cc3)C2)c2ccccc21	none (no result: HCV NS3 hel inh, DNA FID counter-1, GPR7 antagonist)
COc1c(N2CCN(C(=S)NCc3ccccc3)C(C)C2)c(F)cc2c(=O)c(C(=O)O)cn(C3CC3)c12 (stereo unspecified)	HCV NS3 hel inh 39.9 | NS3 hel confirm 42.1 | DNA FID counter-2 inactive | FID counter DR inactive
O=C1CN(C(=O)N[C@@H](Cc2ccccc2)C(=O)N[C@@H](Cc2ccccc2)C(=O)O)c2ccccc2N1	HCV NS3 hel inh 36.5 | NS3 hel confirm inactive | DNA FID counter-2 inactive
O=C(Nc1nc(-c2cccs2)c(-c2cccs2)s1)C1CCCC1	none (no result: core dimer inh, GRK2 aptamer HTS)
Cc1ccc(C)c(N2CCN(C(=O)CCCOc3cc(=O)n(C)c4ccccc34)CC2)c1	none
Cc1c(NC(=O)c2cccc(S(=O)(=O)N3CCOCC3)c2)c(=O)n(-c2ccccc2)n1C	none
CC(C)c1ccc(/C=N/n2c(COc3ccccc3)n[nH]c2=S)cc1	none
O=C1CC(NCc2ccc3c(c2)OCO3)C(=O)N1CCc1ccccc1 (stereo unspecified)	HCV NS3 hel inh 54.1 | NS3 hel confirm inactive | DNA FID counter-2 inactive
Cc1sc(NC(=O)CSc2nnc(-c3ccccc3)o2)c(C#N)c1C	HCV NS3 hel inh 38 | NS3 hel confirm inactive | DNA FID counter-2 inactive
N#Cc1c(-c2ccc(F)cc2)c(-c2ccc(F)cc2)nn(CCO)c1=O	none (no result: HCV NS3 hel inh, DNA FID counter-1, core dimer inh, GPR7 antagonist, GRK2 aptamer HTS)
N=C1CCC(=N)c2c1c(O)c1ccccc1c2O	HCV NS3 hel inh 43 | NS3 hel confirm 50 | DNA FID counter-2 inactive
COc1ccc(OCC(O)CNC(=O)c2sccc2Cl)cc1 (stereo unspecified)	HCV NS3 hel inh 44 | NS3 hel confirm inactive | DNA FID counter-2 inactive
NC(=O)CCC(NC(=O)c1ccc(Cl)cc1)C(=O)NCCc1ccc2c(c1)OCCO2 (stereo unspecified)	none (no result: HCV NS3 hel inh, DNA FID counter-1, core dimer inh, GPR7 antagonist, GRK2 aptamer HTS)
O=C(COc1ccc2c3c(c(=O)oc2c1)CCCC3)N1C[C@H]2C[C@@H](C1)c1cccc(=O)n1C2	HCV NS3 hel inh 46 | NS3 hel confirm inactive | DNA FID counter-2 inactive
O=C(Nc1nncs1)C1CC(=O)N(C2CCCC2)C1 (stereo unspecified)	none
O=C1NC(c2ccccc2)=C(c2nc3ccccc3s2)C(c2ccccc2)N1 (stereo unspecified)	HCV NS3 hel inh 39 | NS3 hel confirm inactive | DNA FID counter-2 inactive
NNC(=S)Nc1cccc(-c2n[nH]c(=S)o2)c1	HCV NS3 hel inh 36.8 | NS3 hel confirm inactive | DNA FID counter-2 inactive
O=C(Nc1ccc(Nc2ccncc2)cc1)c1ccc(Nc2ccnc3ccc([N+](=O)[O-])cc23)cc1	HCV NS3 hel inh 52.6, DNA FID counter-1 38.9 (no result: core dimer inh, GRK2 aptamer HTS) | NS3 hel confirm 77.8 | DNA FID counter-2 102.7
NS(=O)(=O)c1ccc(CCNC(=O)c2cc3ccccc3s2)cc1	HCV NS3 hel inh 51 | NS3 hel confirm inactive | DNA FID counter-2 inactive
CCOc1cc(C(=O)Nc2ccc(N3CCN(S(C)(=O)=O)CC3)cc2)cc(OCC)c1OCC	HCV NS3 hel inh 39 | NS3 hel confirm inactive | DNA FID counter-2 inactive
O=C(Nc1ccc2c(c1)OCO2)Nc1ccc2c(c1)OCO2	none
CC(C)Cn1c(/C=C/c2ccco2)nc2ccccc21	HCV NS3 hel inh 55, core dimer inh 47 | NS3 hel confirm inactive | DNA FID counter-2 inactive
